{
  "source": "ChEMBL document CHEMBL5303300",
  "about": "“EUbOPEN Chemogenomics Library - Multiplex” (2023)",
  "key": {"HEK-293T": {"test_system": "HEK-293T", "assay": "Multiplex assay against HEK293T", "assay_type": "toxicity, cell-based", "details": "human, number of replicates 2", "in_short": "(§1)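 Four dyes were applied at seeding to live cells: Hoechst33342, BioTracker Green Microtubule Cytoskeleton Dye, MitoTracker Red and Annexin V Alexa Fluor 680. Imaging after compound addition used a CQ1 microscope at 37°C and 5% CO2. CellPathfinder machine-learning gating then sorted cells into Hoechst high-intensity objects or normal cells, normal cells into healthy, pyknosed or fragmented nuclei, and pyknosed cells into mitotic or apoptotic, with tubulin, mitochondrial-mass and membrane-permeability phenotypes given as per cents of healthy-nucleus cells.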"}, "U2OS": {"test_system": "U2OS", "assay": "Multiplex assay against U2OS", "assay_type": "toxicity, cell-based", "details": "human, number of replicates 2", "in_short": "as §1"}, "[1]": {"details": "24 h, 1 µM, compound concentration 1 uM"}, "[2]": {"details": "24 h, 10 µM, compound concentration 10 uM"}, "[3]": {"details": "48 h, 1 µM, compound concentration 1 uM"}, "[4]": {"details": "48 h, 10 µM, compound concentration 10 uM"}, "[5]": {"details": "12 h, 1 µM, compound concentration 1 uM"}, "[6]": {"details": "12 h, 10 µM, compound concentration 10 uM"}},
  "note": "Several values for one entry are separate records, joined by “and”; a condition that tells them apart may be missing. Equal values may be shown once.",
  "data": [
    {"smiles": "CCC(=O)O[C@@H](OP(=O)(CCCCc1ccccc1)CC(=O)N1C[C@H](C2CCCCC2)C[C@H]1C(=O)[O-])C(C)C.[Na+]", "note": "(stereo partly specified)", "values": [
      {"measurement": "Population Hoechst High Intensity Objects (%)", "setting": "HEK-293T; [1]", "result": "7% and 8%"},
      {"measurement": "Population Membrane Permeable-Phenotype (%)", "setting": "HEK-293T; [1]", "result": 3, "unit": "%"},
      {"measurement": "Population Mitochondria Different-Phenotype (%)", "setting": "HEK-293T; [1]", "result": "4% and 5%"},
      {"measurement": "Population Mitotic Cells (%)", "setting": "HEK-293T; [1]", "result": "59% and 58%"},
      {"measurement": "Population Normal (%)", "setting": "HEK-293T; [1]", "result": "92% and 91%"},
      {"measurement": "Population Pyknosed Nuclei (%)", "setting": "HEK-293T; [1]", "result": "7% and 8%"},
      {"measurement": "Population Tubulin-Different-Phenotype (%)", "setting": "HEK-293T; [1]", "result": "26% and 30%"},
      {"measurement": "Total Cell Count", "setting": "HEK-293T; [1]", "result": "1141 and 899"},
      {"measurement": "Population Apoptotic (%)", "setting": "HEK-293T; [2]", "result": "18% and 31%"},
      {"measurement": "Population Fragmented Nuclei (%)", "setting": "HEK-293T; [2]", "result": "3% and 4%"},
      {"measurement": "Population Healthy Nuclei (%)", "setting": "HEK-293T; [2]", "result": "89% and 88%"},
      {"measurement": "Population Hoechst High Intensity Objects (%)", "setting": "HEK-293T; [2]", "result": "6% and 9%"},
      {"measurement": "Population Membrane Permeable-Phenotype (%)", "setting": "HEK-293T; [2]", "result": "3% and 2%"},
      {"measurement": "Population Mitochondria Different-Phenotype (%)", "setting": "HEK-293T; [2]", "result": "2% and 3%"},
      {"measurement": "Population Mitotic Cells (%)", "setting": "HEK-293T; [2]", "result": "81% and 68%"},
      {"measurement": "Population Normal (%)", "setting": "HEK-293T; [2]", "result": "93% and 90%"},
      {"measurement": "Population Pyknosed Nuclei (%)", "setting": "HEK-293T; [2]", "result": "7% and 6%"},
      {"measurement": "Population Tubulin-Different-Phenotype (%)", "setting": "HEK-293T; [2]", "result": "28% and 31%"},
      {"measurement": "Total Cell Count", "setting": "HEK-293T; [2]", "result": "1219 and 1091"},
      {"measurement": "Population Apoptotic (%)", "setting": "HEK-293T; [3]", "result": "22% and 18%"},
      {"measurement": "Population Fragmented Nuclei (%)", "setting": "HEK-293T; [3]", "result": "12% and 7%"},
      {"measurement": "Population Healthy Nuclei (%)", "setting": "HEK-293T; [3]", "result": "84% and 88%"},
      {"measurement": "Population Hoechst High Intensity Objects (%)", "setting": "HEK-293T; [3]", "result": "9% and 11%"},
      {"measurement": "Population Membrane Permeable-Phenotype (%)", "setting": "HEK-293T; [3]", "result": "5% and 4%"},
      {"measurement": "Population Mitochondria Different-Phenotype (%)", "setting": "HEK-293T; [3]", "result": "0% and 1%"},
      {"measurement": "Population Mitotic Cells (%)", "setting": "HEK-293T; [3]", "result": "77% and 81%"},
      {"measurement": "Population Normal (%)", "setting": "HEK-293T; [3]", "result": "90% and 88%"},
      {"measurement": "Population Pyknosed Nuclei (%)", "setting": "HEK-293T; [3]", "result": "2% and 3%"},
      {"measurement": "Population Tubulin-Different-Phenotype (%)", "setting": "HEK-293T; [3]", "result": "10% and 14%"},
      {"measurement": "Total Cell Count", "setting": "HEK-293T; [3]", "result": "2926 and 1957"},
      {"measurement": "Population Apoptotic (%)", "setting": "HEK-293T; [4]", "result": "5% and 13%"},
      {"measurement": "Population Fragmented Nuclei (%)", "setting": "HEK-293T; [4]", "result": "14% and 8%"},
      {"measurement": "Population Healthy Nuclei (%)", "setting": "HEK-293T; [4]", "result": "82% and 87%"},
      {"measurement": "Population Hoechst High Intensity Objects (%)", "setting": "HEK-293T; [4]", "result": "10% and 11%"},
      {"measurement": "Population Membrane Permeable-Phenotype (%)", "setting": "HEK-293T; [4]", "result": "4% and 3%"},
      {"measurement": "Population Mitochondria Different-Phenotype (%)", "setting": "HEK-293T; [4]", "result": 0, "unit": "%"},
      {"measurement": "Population Mitotic Cells (%)", "setting": "HEK-293T; [4]", "result": "94% and 86%"},
      {"measurement": "Population Normal (%)", "setting": "HEK-293T; [4]", "result": "89% and 88%"},
      {"measurement": "Population Pyknosed Nuclei (%)", "setting": "HEK-293T; [4]", "result": "2% and 4%"},
      {"measurement": "Population Tubulin-Different-Phenotype (%)", "setting": "HEK-293T; [4]", "result": "12% and 17%"},
      {"measurement": "Total Cell Count", "setting": "HEK-293T; [4]", "result": "3198 and 2304"},
      {"measurement": "Population Apoptotic (%)", "setting": "U2OS; [5]", "result": "33% and 87%"},
      {"measurement": "Population Healthy Nuclei (%)", "setting": "U2OS; [5]", "result": "60% and 83%"},
      {"measurement": "Population Hoechst High Intensity Objects (%)", "setting": "U2OS; [5]", "result": 0, "unit": "%"},
      {"measurement": "Population Membrane Permeable-Phenotype (%)", "setting": "U2OS; [5]", "result": "0% and 1%"},
      {"measurement": "Population Mitochondria Different-Phenotype (%)", "setting": "U2OS; [5]", "result": 0, "unit": "%"},
      {"measurement": "Population Normal (%)", "setting": "U2OS; [5]", "result": 100, "unit": "%"},
      {"measurement": "Population Pyknosed Nuclei (%)", "setting": "U2OS; [5]", "result": "6% and 12%"},
      {"measurement": "Population Tubulin-Different-Phenotype (%)", "setting": "U2OS; [5]", "result": "80% and 82%"},
      {"measurement": "Population Apoptotic (%)", "setting": "U2OS; [6]", "result": "100% and 40%"},
      {"measurement": "Population Healthy Nuclei (%)", "setting": "U2OS; [6]", "result": "53% and 87%"},
      {"measurement": "Population Hoechst High Intensity Objects (%)", "setting": "U2OS; [6]", "result": 0, "unit": "%"},
      {"measurement": "Population Membrane Permeable-Phenotype (%)", "setting": "U2OS; [6]", "result": "7% and 0%"},
      {"measurement": "Population Mitochondria Different-Phenotype (%)", "setting": "U2OS; [6]", "result": "7% and 0%"},
      {"measurement": "Population Normal (%)", "setting": "U2OS; [6]", "result": 100, "unit": "%"},
      {"measurement": "Population Pyknosed Nuclei (%)", "setting": "U2OS; [6]", "result": 7, "unit": "%"},
      {"measurement": "Population Tubulin-Different-Phenotype (%)", "setting": "U2OS; [6]", "result": "78% and 80%"},
      {"measurement": "Population Apoptotic (%)", "setting": "U2OS; [1]", "result": "40% and 80%"},
      {"measurement": "Population Healthy Nuclei (%)", "setting": "U2OS; [1]", "result": "61% and 87%"},
      {"measurement": "Population Hoechst High Intensity Objects (%)", "setting": "U2OS; [1]", "result": 0, "unit": "%"},
      {"measurement": "Population Membrane Permeable-Phenotype (%)", "setting": "U2OS; [1]", "result": 0, "unit": "%"},
      {"measurement": "Population Mitochondria Different-Phenotype (%)", "setting": "U2OS; [1]", "result": 0, "unit": "%"},
      {"measurement": "Population Normal (%)", "setting": "U2OS; [1]", "result": "100% and 99%"},
      {"measurement": "Population Pyknosed Nuclei (%)", "setting": "U2OS; [1]", "result": 8, "unit": "%"},
      {"measurement": "Population Tubulin-Different-Phenotype (%)", "setting": "U2OS; [1]", "result": "80% and 86%"},
      {"measurement": "Population Apoptotic (%)", "setting": "U2OS; [2]", "result": "80% and 41%"},
      {"measurement": "Population Fragmented Nuclei (%)", "setting": "U2OS; [2]", "result": 4, "unit": "%"},
      {"measurement": "Population Healthy Nuclei (%)", "setting": "U2OS; [2]", "result": "71% and 87%"},
      {"measurement": "Population Hoechst High Intensity Objects (%)", "setting": "U2OS; [2]", "result": 0, "unit": "%"},
      {"measurement": "Population Membrane Permeable-Phenotype (%)", "setting": "U2OS; [2]", "result": "6% and 1%"},
      {"measurement": "Population Mitochondria Different-Phenotype (%)", "setting": "U2OS; [2]", "result": 0, "unit": "%"},
      {"measurement": "Population Mitotic Cells (%)", "setting": "U2OS; [2]", "result": "20% and 58%"},
      {"measurement": "Population Normal (%)", "setting": "U2OS; [2]", "result": "100% and 99%"},
      {"measurement": "Population Pyknosed Nuclei (%)", "setting": "U2OS; [2]", "result": "23% and 8%"},
      {"measurement": "Population Tubulin-Different-Phenotype (%)", "setting": "U2OS; [2]", "result": "80% and 83%"},
      {"measurement": "Population Apoptotic (%)", "setting": "U2OS; [3]", "result": "50% and 84%"},
      {"measurement": "Population Healthy Nuclei (%)", "setting": "U2OS; [3]", "result": "72% and 90%"},
      {"measurement": "Population Hoechst High Intensity Objects (%)", "setting": "U2OS; [3]", "result": 0, "unit": "%"},
      {"measurement": "Population Membrane Permeable-Phenotype (%)", "setting": "U2OS; [3]", "result": "0% and 1%"},
      {"measurement": "Population Mitochondria Different-Phenotype (%)", "setting": "U2OS; [3]", "result": 0, "unit": "%"},
      {"measurement": "Population Normal (%)", "setting": "U2OS; [3]", "result": "100% and 99%"},
      {"measurement": "Population Pyknosed Nuclei (%)", "setting": "U2OS; [3]", "result": "10% and 6%"},
      {"measurement": "Population Tubulin-Different-Phenotype (%)", "setting": "U2OS; [3]", "result": "87% and 85%"},
      {"measurement": "Population Apoptotic (%)", "setting": "U2OS; [4]", "result": "75% and 46%"},
      {"measurement": "Population Healthy Nuclei (%)", "setting": "U2OS; [4]", "result": "64% and 92%"},
      {"measurement": "Population Hoechst High Intensity Objects (%)", "setting": "U2OS; [4]", "result": 0, "unit": "%"},
      {"measurement": "Population Membrane Permeable-Phenotype (%)", "setting": "U2OS; [4]", "result": "4% and 0%"},
      {"measurement": "Population Mitochondria Different-Phenotype (%)", "setting": "U2OS; [4]", "result": 0, "unit": "%"},
      {"measurement": "Population Mitotic Cells (%)", "setting": "U2OS; [4]", "result": "25% and 53%"},
      {"measurement": "Population Normal (%)", "setting": "U2OS; [4]", "result": 100, "unit": "%"},
      {"measurement": "Population Tubulin-Different-Phenotype (%)", "setting": "U2OS; [4]", "result": "70% and 85%"}
    ]}
  ]
}
